Rows were chosen to be rich in hits. Some 3% of all compounds tested hit in one or more screens of this group.
Wnt bcat act – Wnt/beta-catenin pathway activators, primary screen, cell-based, plate reader, single point. Wnt/beta-catenin reporter cell assay, activator. activation, % at 9.35 µM. 300,000 compounds, 1.2% hits. AID 743398, 2014; in the data active means activation above about 30%, passing the limit was not always enough; inconclusive means no clear call, values can overlap the other calls;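 further: 0% = neutral control wells and 100% = positive control wells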
esBAF inh – Bmi1 luciferase reporter increase in mESCs, primary screen, esBAF inhibitor project, mouse ES cells, Bmi1 luciferase knock-in, single point. 24 h; 100% = twice the neutral-well signal. reporter increase, % at 12.5 µM. 350,000 compounds, 2% hits; in the data active means activation above about 40%; inconclusive means no clear call, values can overlap the other calls;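 further: 0% = median of the plate's neutral control wells and 100% = double that signal; a rise in the Bmi1 reporter signal indicates esBAF inhibition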
Xi reactivation – activators of inactive X chromosome reactivation, primary screen, imaging, XiGFP fibroblasts, GFP high-content imaging, set 2; activation, % at 7.58 µM; XiGFP mouse fibroblasts, % GFP-positive cells imaging, 3 d; cells co-treated with 5-aza-dC sensitizer; scaled so ellipticine positive control = 100%; 360,000 compounds, 0.055% hits;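 active means mean normalized replicate activation at least 10% and every replicate at or above 10%; inconclusive means only one of the two criteria met; inactive means mean below 10% and not all replicates reach 10%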;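 further: 0% = median of on-plate neutral control wells and 100% = ellipticine 6 µM median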
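Material: SV40-immortalized XiGFP fibroblast cells, line 68-5-11 | Buffer or medium: DMEM containing 5-aza-dC | Dosing: One concentration, pinned | Times: 3 d treatment, 15 min room-temperature fixation | Controls: Ellipticine 6 µM positive control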
NSD2 HMT inh – NSD2 histone methyltransferase inhibitors, primary screen, biochemical, AlphaScreen, single concentration, set 2; Histone-lysine N-methyltransferase NSD2 (Homo sapiens), O96028; NSD2 peptide methylation, 120 min; inhibition, % at 12.5 µM; 310,000 compounds, 0.54% hits; AID 743445, 2014; in the data active means inhibition above about 50%
Casp6 inh – human caspase-6 inhibitors, primary screen, biochemical, VEID-R110 fluorescence, single point, set 2; P55212; purified caspase-6, Z-VEID-R110 cleavage fluorescence; inhibition, % at 12.5 µM; 350,000 compounds, 0.53% hits; AID 686996, 2013;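 active means mean inhibition across replicates at least about 35%, with every replicate also reaching that limit, limit read from the data; inconclusive means only one of the two criteria met; inactive means neither criterion met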;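 further: 0% = median of neutral control wells and 100% = no fluorescence left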
MITF act – activators of MITF-driven TRPM1 promoter reporter, primary screen, cell-based, SK-MEL-5, luciferase, single point. SK-MEL-5 TRPM1-promoter luciferase, 24 h; % of positive control, neutral wells = 0. activation, % at 12.5 µM. 300,000 compounds, 0.75% hits;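 active means mean activation of at least 80% with every replicate also reaching 80%; inconclusive means mean reaches 80% but some replicate falls short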;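 further: 0% = neutral control wells and 100% = parthenolide positive control wells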
Active calls of the source: *; ? = inconclusive; . = no result given; + = active, no number; ! = repeats disagree.

SMILES	Wnt bcat act	esBAF inh	Xi reactivation	NSD2 HMT inh	Casp6 inh	MITF act
Nc1cccc(C(=O)OCC(=O)c2ccccc2)c1	40*	.	0	-2	.	58
O=C(OCC(=O)N1CCCCC1)c1cccs1	5	48*	0	-1	-1	83*
Cc1occc1C(=O)N/N=C/C=C/c1ccc(N(C)C)cc1	11	61*	3	3	2	48
Cc1cc(C)c(S(=O)(=O)/N=C2\C=C(NS(=O)(=O)c3ccccc3)C(=O)c3ccccc32)c(C)c1	-3	3	0	44	19	-22
CCOc1ccc(Nc2nc(N3CCOCC3)nc(N3CCOCC3)n2)cc1	1	-5	0	-1	41*	.
CC(C)[C@H]1COCc2cn(nn2)CCC[C@@H](C)C(=O)N1	.	.	0	.	.	.
CCc1[nH]nc(C(=O)NC2CCCc3c2cnn3-c2cc(C)cc(C)c2)c1C (centres undefined)	11	66*	0	-1	-1	21
COc1ccc(C(=O)Nc2cc(C)on2)c(OC)c1	13	14	0	-1	-1	115*
CC(=O)c1sc(N/N=C\c2cccc(Br)c2)nc1C	1	?	0	-4	0	24
Cc1cccc(OCCCn2c(=O)oc3ccccc32)c1	15	48*	1	-5	1	70
N#Cc1ccc(N2Cc3ccccc3C2=NC(=O)c2cccs2)cc1	18	.	0	-2	-5	33
CCC(=O)N[C@H]1C=C[C@H](CC(=O)NCC2CC2)O[C@@H]1CO	.	.	1	.	-1	.
Cc1ccc(S(=O)(=O)N[C@@H]2CC[C@@H](CCn3cc(C4CC4)nn3)O[C@H]2CO)cc1	.	5	0	.	-3	.
COc1ccc2c3c(n(C)c2c1)[C@H](CO)N(CC1CCOCC1)CC31CN(C(=O)c2cccc(F)c2)C1	.	.	0	.	.	.
CN1N=C(C(C)(C)C)CSC1=Nc1ccccc1	0	21	0	-3	37*	6
COC(=O)C[C@@H]1CC[C@H]2[C@@H](COC[C@H](O)CN2S(=O)(=O)c2ccccc2C)O1	.	0	0	.	-1	.
NS(=O)(=O)c1cc(C(=O)NC2CCSc3ccccc32)ccc1Cl (centres undefined)	1	-2	0	180*	80*	3
c1ccc(-c2cc3nccc(-c4ccccn4)n3n2)cc1	19	.	0	-13	-2	127*
C[C@@H]1CN([C@@H](C)CO)C(=O)c2cc(NC(=O)CCC(F)(F)F)ccc2O[C@@H](C)CCCCO[C@H]1CN(C)Cc1ccccc1	.	1	0	.	.	.
CCOC(=O)c1cccc(NC(=O)c2cnc3ccccc3n2)c1	-4	53*	.	0	.	28
CC(C)NC(=O)N(C)C[C@@H]1Oc2ncc(-c3ccc(C(=O)N(C)C)cc3)cc2C(=O)N([C@H](C)CO)C[C@@H]1C	.	4	0	.	-1	.
O=C(Nc1ccc2c(c1)CCC2)c1ccc(F)c(S(=O)(=O)N2CCOCC2)c1	83*	.	0	1	.	14
CCOCc1nnc(NC(=O)CSc2ccccc2)s1	-2	-7	.	0	.	.
CCC(=O)c1ccc(N2CCN(C(=O)c3ccccc3F)CC2)c(F)c1	-3	.	2	0	0	-2
COc1cc(/C=C2\C(=N)N3N=C(S(C)(=O)=O)SC3=NC2=O)cc(OC)c1OCCOc1ccccc1C	0	-5	0	22	42*	0
SMILES	Wnt bcat act	esBAF inh	Xi reactivation	NSD2 HMT inh	Casp6 inh	MITF act
O=C(NNC(=S)Nc1ccccc1)c1ccc(O)cc1	57*	78*	0	-1	2	?
N/C(=N\OC(=O)c1ccc(Br)cc1)c1cccc([N+](=O)[O-])c1	4	72*	0	0	3	48
C[C@@H]1CN([C@H](C)CO)C(=O)c2cccc(NS(=O)(=O)c3cn(C)cn3)c2O[C@H]1CN(C)C(=O)Nc1ccc(C(F)(F)F)cc1	.	5	0	.	-2	.
O=C(Nc1cccc(F)c1)N1C[C@@H]2[C@H](c3ccccc31)[C@H](CO)N2C(=O)c1cccnc1	.	6	0	.	-4	.
CC(C)NC(=O)N(C)C[C@H]1OCCCC[C@H](C)Oc2ccc(NC(=O)c3ccccc3)cc2C(=O)N([C@H](C)CO)C[C@@H]1C	.	.	0	.	-2	.
COc1ccc(CNC(=O)c2ccc(C(C)C)cc2)cc1	14	.	0	-3	-3	104*
Cc1onc(-c2ccccc2)c1C(=O)NC1CCC(C)CC1 (centres undefined)	444*	-1	0	-4	0	6
COC(CNC(=O)c1ccc2c3c(onc13)-c1ccccc1C2=O)OC	71*	.	0	.	50*	.
Cc1cccc(N/N=C/c2ccc(C)s2)c1	6	74*	0	0	-1	104*
CCOC(=O)N/N=C/C(Cl)=C/c1ccccc1	16	56*	0	-1	8	75
C[C@H]1CN(C)C(=O)Cc2cc(NS(C)(=O)=O)ccc2O[C@H]1CN(C)C	.	.	0	.	.	.
O=C(NCc1ccccc1Cl)c1ccc2nc[nH]c2c1	0	.	0	8	39*	2
COc1cccc(C(=O)Nc2cccc(NC(=O)c3ccccc3Cl)c2)c1	-3	17	0	-1	1	.
Cc1cc(NCc2ccccn2)n2ncc(-c3ccccc3)c2n1	56*	51*	0	11	1	.
CCCCSc1ncc(C(=O)OCC)c(N)n1	.	32	.	-1	.	112*
Fc1ccc2cnc(-c3ccsc3)cc2c1	2	.	0	.	-1	.
O=C(CSc1nc2ccccc2c(=O)[nH]1)Nc1ccccc1N1CCOCC1	8	3	0	-4	0	-11
CC1CC1C(=O)Nc1nc(-c2ccccn2)cs1 (centres undefined)	-2	51*	.	1	.	18
Cc1ccc(OCC(=O)Nc2ccc(C)c(F)c2)c([N+](=O)[O-])n1	-3	56*	0	1	-1	114*
C=CCN(CC=C)Cc1cc(=O)oc2ccc3ccccc3c12	-3	4	0	.	2	.
FC(F)(F)c1cnc(-c2cnc(-c3cccnc3)nc2)c(Cl)c1	?	.	0	-1	-3	106*
Cc1ccc2nc(-c3cccc(Br)c3)c(CC3CCCCC3)n2c1	24	46*	0	.	-3	.
COc1ccc(NC(=O)c2cc(OC)c(OC)c(OC)c2Br)cc1OC	.	.	0	-2	.	1
COc1ccc(-c2cc(-c3cc(OC)ccc3O)[nH]n2)cc1	.	54*	.	4	.	.
CCCNC(=O)Nc1ccc2c(c1)OC[C@@H](C)N(C(=O)C1CCCC1)C[C@@H](C)[C@H](OC)CN(C)C2=O	.	-1	0	.	.	.
